Format in all cases: functional
The nature of assay [1]: Antitumor activity against mouse EAC cells assessed as inhibition of cell viability at 100 ug/ml by Trypan blue assay. The settings on record: Ehrlich. In outline: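 EAC cells were taken by needle aspiration of ascitic fluid from preinoculated mice and diluted 1:10 in saline. Then 0.1 mL of cell suspension, 0.8 mL RPMI 1640 and 0.1 mL compound were incubated 2 h at 37 °C. Dead cells were counted by trypan blue exclusion, and % non-viable = non-viable/total cells × 100.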

For a further assay, the system named is Escherichia coli. Briefly: Antibacterial activity against Escherichia coli NCTC 10416 at 5 mg/ml after 24 hrs by agar disc diffusion method. The conditions noted are these: NCTC 10416, 24 h, read-out: DIZ. In outline: (§1)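 Agar well-diffusion using 1 cm wells, each loaded with 100 of compound solution (5 mg/mL in DMF). Bacteria were maintained on nutrient agar and plated as a standard suspension. Plates were incubated 24 h at 35 °C, and inhibition zone diameters were measured.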
On the technique in general: Agar diffusion results depend on both activity and mobility in agar.

The test system of the next assay is Micrococcus luteus. Briefly: Antibacterial activity against Sarcina lutea ATCC 934 at 5 mg/ml after 24 hrs by agar disc diffusion method. The settings on record: ATCC 934, 24 h, read-out: DIZ. Summed up:
as §1

The test system of another assay is Bacillus subtilis. Briefly: Antibacterial activity against Bacillus subtilis NCTC 1040 at 5 mg/ml after 24 hrs by agar disc diffusion method. The settings on record: NCTC 1040, 24 h, read-out: DIZ. In outline:
as §1

For a further assay, the system named is Staphylococcus aureus. Briefly: Antibacterial activity against Staphylococcus aureus NCTC 7447 at 5 mg/ml after 24 hrs by agar disc diffusion method. The conditions noted are these: NCTC 7447, 24 h, read-out: DIZ. In outline:
as §1

A further assay deals with Candida albicans. Nature of the assay: Antifungal activity against Candida albicans IMRU 3669 at 5 mg/ml by agar disc diffusion method. The settings on record: read-out: DIZ.
Another assay concerns Aspergillus flavus. Nature of the assay: Antifungal activity against Aspergillus flavus at 5 mg/ml by agar disc diffusion method. The conditions noted are these: read-out: DIZ.

Molecules are shown by their SMILES.

A word on the inhibition: it is the drop in the measured response relative to a control, in per cent.

`COc1ccc(N2C(=N)C(=S)N(c3ccccc3)C2=O)cc1`: the inhibition at 100 µg/mL in assay [1] is 50%. The zone of inhibition at 5000 µg/mL with Escherichia coli stood at 25 mm; in the assay on Micrococcus luteus it was 25 mm; in the assay with Bacillus subtilis, 19 mm; in the assay on Staphylococcus aureus it was 18 mm; in the assay with Candida albicans, 21 mm; in the assay with Aspergillus flavus, 18 mm.
Take `N=C1C(=S)N(c2ccc(I)cc2)C(=O)N1Cc1ccccc1`: the inhibition at 100 µg/mL in assay [1] came to 30%. Further, the zone of inhibition at 5000 µg/mL was found to be 14 mm in the assay on Escherichia coli; 12 mm in the assay on Micrococcus luteus; 15 mm in the assay on Bacillus subtilis; 15 mm in the assay on Staphylococcus aureus; 13 mm in the assay on Candida albicans; 15 mm with Aspergillus flavus.
Consider `Cc1ccc(N2C(=N)C(=S)N(c3ccc(I)cc3)C2=O)cc1`, for which the inhibition at 100 µg/mL in assay [1] came out at 40%. The zone of inhibition at 5000 µg/mL stood at 14 mm in the assay on Escherichia coli; 13 mm with Micrococcus luteus; 16.5 mm in the assay with Bacillus subtilis; 17 mm in the assay on Staphylococcus aureus; 17 mm with Candida albicans; 14 mm in the assay with Aspergillus flavus.
For `COc1ccc(N2C(=N)C(=S)N(c3ccc(I)cc3)C2=O)cc1`, the inhibition at 100 µg/mL in assay [1] turned out to be 20%. The zone of inhibition at 5000 µg/mL in the assay on Escherichia coli was 19 mm; with Micrococcus luteus, 18 mm; in the assay on Bacillus subtilis, 19.5 mm; in the assay on Staphylococcus aureus, 18.5 mm; in the assay with Candida albicans, 23 mm; in the assay with Aspergillus flavus, 18 mm.
